Reference: ChEMBL document CHEMBL4371053, “A novel tetrazole analogue of resveratrol is a potent anticancer agent” (Bioorg Med Chem Lett, 2019)
Calls of active or inactive are those of the source. The calls are words filed in the database; no cut-off is given here.

Key:
KM12 = assay: Growth inhibition of human KM12 cells at 10 uM after 48 hrs by sulforhodamine B assay relative to control; assay type: functional; details: KM12, 48 h, values are per cent of control
Summary of the method: (§1)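 NCI-60 single-dose screen. Cells exposed to 10⁻⁵ M or to vehicle for 48 h. Growth measured by sulforhodamine B optical density before and after exposure. Reported as percent growth relative to vehicle control and to time-zero cell number; negative values indicate cell kill.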

OVCAR-3 = assay: Growth inhibition of human OVCAR3 cells at 10 uM after 48 hrs by sulforhodamine B assay relative to control; assay type: functional; details: OVCAR-3, 48 h, values are per cent of control; summary of the method: as §1
NCI-H522 = assay: Growth inhibition of human NCI-H522 cells at 10 uM after 48 hrs by sulforhodamine B assay relative to control; assay type: functional; details: NCI-H522, 48 h, values are per cent of control; summary of the method: as §1
Tubulin (Homo sapiens) = Tubulin (Homo sapiens) (UniProt P68371+Q9H4B7+P0DPH7+P68366+Q13509+Q71U36+P04350+Q3ZCM7+P07437+P68363+Q9BQE3+Q6PEY2+Q13885+Q9BVA1+Q9BUF5); assay: Inhibition of tubulin (unknown origin) polymerization at 2 uM by immunoblot analysis; assay type: protein-complex assay
Summary of the method: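 Cell-based assay. Cells were treated with compound at 1.0 and 2.0 μM. Polymerized tubulin (pellet) was separated from unpolymerized tubulin (supernatant), and both fractions were immunoblotted with anti-tubulin antibody.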

SK-MEL-5 = assay: Growth inhibition of human SK-MEL-5 cells at 10 uM after 48 hrs by sulforhodamine B assay relative to control; assay type: functional; details: SK-MEL-5, 48 h, values are per cent of control; summary of the method: as §1
NCI-H460 = assay: Growth inhibition of human NCI-H460 cells at 10 uM after 48 hrs by sulforhodamine B assay relative to control; assay type: functional; details: NCI-H460, 48 h, values are per cent of control; summary of the method: as §1
A498 = assay: Growth inhibition of human A498 cells at 10 uM after 48 hrs by sulforhodamine B assay relative to control; assay type: functional; details: A498, 48 h, values are per cent of control; summary of the method: as §1
DU-145 = assay: Growth inhibition of human DU145 cells at 10 uM after 48 hrs by sulforhodamine B assay relative to control; assay type: functional; details: DU-145, 48 h, values are per cent of control; summary of the method: as §1
SF-539 = assay: Growth inhibition of human SF539 cells at 10 uM after 48 hrs by sulforhodamine B assay relative to control; assay type: functional; details: SF-539, 48 h, values are per cent of control; summary of the method: as §1
MDA-MB-435 = assay: Growth inhibition of human MDA-MB-435 cells at 10 uM after 48 hrs by sulforhodamine B assay relative to control; assay type: functional; details: MDA-MB-435, 48 h, values are per cent of control; summary of the method: as §1

SMILES	growth, % of control at 10 µM (KM12) [%]	growth, % of control at 10 µM (OVCAR-3) [%]	growth, % of control at 10 µM (NCI-H522) [%]	inhibition (Tubulin (Homo sapiens))	growth, % of control at 10 µM (SK-MEL-5) [%]	growth, % of control at 10 µM (NCI-H460) [%]	growth, % of control at 10 µM (A498) [%]	growth, % of control at 10 µM (DU-145) [%]	growth, % of control at 10 µM (SF-539) [%]	growth, % of control at 10 µM (MDA-MB-435) [%]
COc1ccc(/C=C(/c2ccc([N+](=O)[O-])cc2)c2nnn[nH]2)c2ccccc12	111	112	89.4	Active	97.1	103	112	113	104	105
COc1ccc(/C(=C/c2cc(OC)c(OC)c(OC)c2)c2nnn[nH]2)cc1OC	99.8	118	90.2	–	96.4	106	89.5	106	96.2	102
COc1ccc(/C=C(/c2cc(OC)c(OC)c(OC)c2)c2nnn[nH]2)cc1	102	113	90.3	Active	94.1	110	102	108	–	100
